# Source: article PMC4894453 (Scientific Reports, 2014)
# Entries after “also recorded” stand apart in the source; their conditions may differ. Like-named read-outs stand apart in the source and are kept apart here.
# Key:
# S. aureus Newman [1] = assay: Macromolecular synthesis, radiolabelled precursors; type: cell-based, Staphylococcus aureus; conditions: 1 and 4 × MIC, 20 min
# How it was run: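 Three independent S. aureus Newman cultures grown to mid-log phase (OD600 ≈ 0.3), then pulsed with 1 μCi/mL [methyl-3H]thymidine, [5,6-3H]uridine or [4,5-3H]leucine. After 5 min, test compound added at 1 and 4× its Newman MIC for 20 min at 37°C. Cold 10% TCA precipitates collected on GF/C filters, washed with 95% ethanol and counted by scintillation; expressed as relative percent activity. Controls: novobiocin, rifampicin, tetracycline.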
# [2] = tested on: Bacillus subtilis ATCC 23857; assay: MIC, microbroth dilution, Bacillus subtilis; type: cell-based; conditions: for MIC: Bacillus subtilis, ATCC23857, read-out: MIC against Gram-positive bacteria, BS; for MIC against Gram-positive bacteria, BS: Bacillus subtilis ATCC 23857, 18–20 h
# How it was run: (§1)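 CLSI microbroth dilution in Mueller-Hinton broth. Test compound at final 200–0.1 μg/ml, diluted from 10 mg/ml DMSO stocks. Plates incubated 18–20 h. MIC is the lowest concentration preventing visible growth.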
# [3] = tested on: methicillin-resistant Staphylococcus aureus N315; assay: MIC, microbroth dilution, MRSA; type: cell-based; conditions: for MIC: Staphylococcus aureus, MRSA, read-out: MIC against Gram-positive bacteria, MRSA; for MIC against Gram-positive bacteria, MRSA: S. aureus N315, 18–20 h
# How it was run: as §1
# [4] = tested on: Enterococcus faecalis ATCC 33186; assay: MIC, microbroth dilution, Enterococcus faecalis; type: cell-based; conditions: for MIC against Gram-positive bacteria, EF: Enterococcus faecalis ATCC 33186; for MIC: Enterococcus faecalis
# [5] = tested on: Streptococcus pneumoniae R6; assay: MIC, microbroth dilution, Streptococcus pneumoniae; type: cell-based; conditions: for MIC: Streptococcus pneumoniae, R6, read-out: MIC against Gram-positive bacteria, SPn; for MIC against Gram-positive bacteria, SPn: Streptococcus pneumoniae R6, 18–20 h
# How it was run: as §1
# [6] = tested on: Streptococcus pyogenes ATCC 700294; assay: MIC, microbroth dilution, Streptococcus pyogenes; type: cell-based; conditions: for MIC: Streptococcus pyogenes, ATCC700294, read-out: MIC against Gram-positive bacteria, SP; for MIC against Gram-positive bacteria, SP: Streptococcus pyogenes ATCC 700294, 18–20 h
# [7] = tested on: Bacillus anthracis sterne; assay: microbe, parasite or virus in culture; type: cell-based; conditions: for MIC: Bacillus anthracis, read-out: MIC against Gram-positive bacteria, BA; for MIC against Gram-positive bacteria, BA: 18–20 h
# S. aureus Newman [8] = assay: Membrane permeability by flow cytometry with propidium iodide; type: cell-based, Staphylococcus aureus; conditions: 10 μM, 30 min, concentrations causing dissipation of the membrane potential
# How it was run: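 S. aureus Newman grown in Mueller-Hinton II broth to OD600 ≈ 0.3 and exposed to test compound at 10 μM for 30 min. Propidium iodide (10 μM) added for 10 min in the dark. Flow cytometry: 10,000 events, 488 nm excitation, red fluorescence; event histograms compared. Thioridazine at 100 μg/mL served as positive control.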
# [9] = tested on: Vero cells (kidney epithelial cells; ATCC CCL-81); assay: Cytotoxicity, CellTiter-Glo viability; type: cell-based; conditions: for Selectivity index: Cytotox IC50/MIC against methicillin-susceptible S. aureus Newman; for Cytotox IC50: Vero kidney cells, 72 h, 50% reduction of viability
# How it was run: (§2)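 Vero kidney epithelial cells exposed 72 h to test compound (final 200–0.1 μg/ml in DMEM; diluted from 10 mg/ml DMSO stocks). Viability read by CellTiter-Glo luminescence. IC50 is the concentration giving 50% viability loss, from curve fitting. Selectivity index is the cytotoxic IC50 divided by the MIC against S. aureus Newman.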
# S. aureus Newman [10] = assay: Membrane potential by flow cytometry with DiOC2; type: cell-based, Staphylococcus aureus; conditions: DiOC2(3); for dissipation of the membrane potential: 10 μM, 30 min
# How it was run: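 Exponential-phase S. aureus Newman (OD600 ≈ 0.3, Mueller-Hinton II broth) treated with test compound at 100, 10 or 1 μM for 30 min at 37°C. Cells stained 5 min with 30 μM DiOC2(3) and run on flow cytometry (10,000 events, 488 nm excitation, green and red emission). Red/green fluorescence ratio histograms compared. CCCP was the positive control; at least two independent samples.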
# [11] = tested on: panel of clinical relevant Gram-positive pathogens; assay: MIC, statements over the Gram-positive panel; type: cell-based; conditions: read-out: MIC over the Gram-positive panel
# [12] = Cytotoxicity, CellTiter-Glo viability; type: cell-based; conditions: African green monkey, Vero cells (kidney epithelial cells; ATCC CCL-81)
# How it was run: as §2
# [13] = tested on: Clostridium difficile BAA 1803; assay: MIC, microbroth dilution, anaerobic, Clostridium difficile; type: cell-based; conditions: for MIC against Gram-positive bacteria, CD: Clostridium difficile BAA 1803; for MIC against Gram-positive bacteria, CD / MIC: Brain-heart infusion broth, 24 h, anaerobic; for MIC: Clostridioides difficile, BAA1803, 24 h, read-out: MIC against Gram-positive bacteria, CD, Clostridium difficile BAA 1803
# [14] = tested on: methicillin-susceptible Staphylococcus aureus Newman; assay: MIC, microbroth dilution, MSSA; type: cell-based; conditions: for MIC against Gram-positive bacteria, MSSA: S. aureus Newman, 18–20 h
# How it was run: as §1
# [15] = tested on: erythrocytes of defibrinated sheep blood; assay: Hemolysis assay; type: cell-based; conditions: sheep erythrocytes 5% in PBS, 37°C, 90 min
# How it was run: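 Defibrinated sheep blood spun at 350 rcf for 20 min; plasma and buffy coat discarded. Erythrocytes washed three times in PBS pH 7.4, then made to a 5% v/v suspension. Suspension mixed 1:1 with two-fold serial dilutions of test compound, with Triton X-100 as positive control. Incubated 37°C for 90 min and centrifuged; supernatant OD540 read. Lysis = (sample − blank)/positive control; EC50 from curve fitting.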
# [16] = ATCC33186, read-out: MIC against Gram-positive bacteria, EF, Enterococcus faecalis ATCC 33186, Mueller-Hinton broth, 18–20 h
Compound,"biosynthesis of DNA, RNA and protein (S. aureus Newman [1])",MIC [2],MIC [3],"MIC against Gram-positive bacteria, EF ([4]; Mueller-Hinton broth, 18–20 h)",MIC [5],MIC [6],MIC [7],physical integrity of the S. aureus membrane (propidium iodide uptake) (S. aureus Newman [8]),Selectivity index [9],dissipation of the membrane potential (S. aureus Newman [10]),MIC [11],"MIC against Gram-positive bacteria, BS [2]","MIC against Gram-positive bacteria, MRSA [3]","MIC against Gram-positive bacteria, SPn [5]","MIC against Gram-positive bacteria, SP [6]","MIC against Gram-positive bacteria, BA [7]","MIC against Gram-positive bacteria, CD [13]","MIC against Gram-positive bacteria, MSSA [14]",Cytotox IC50 [9],Hemolysis EC50 [15],also measured
"C/C(O)=C1\C(=O)C(CC(C)C)N(C(=O)CCCCCc2ccccc2)C1=O (stereo not drawn) [Compound 5, (Z)-3-(1-hydroxyethylidene)-5-isobutyl-1-(6-phenylhexanoyl)pyrrolidine-2,4-dione]",reduced,1.56 µg/mL,< 0.1 µg/mL,0.78 µg/mL,0.78 µg/mL,3.13 µg/mL,> 200 µg/mL,did not disrupt the physical integrity,14,slightly lower than reutericyclin,,,,,,,,,,,fold improvement in activity over reutericyclin ([3]; MRSA N315): 4 fold; fold improvement in activity over reutericyclin ([5]; Strep. pneumoniae): 4 fold; fold improvement in activity over reutericyclin ([6]; Strep. pyogenes): 2 fold
"CC(=O)C1=C(O)C(CC(C)C)NC1=O (stereo not drawn) [Compound 2, 3-acetyl-4-hydroxy-5-isobutyl-1H-pyrrol-2(5H)-one]",,> 200 µg/mL,> 200 µg/mL,,> 200 µg/mL,> 200 µg/mL,> 200 µg/mL,,1,,> 200 µg/mL,,,,,,,,,,"MIC ([4]; ATCC33186, read-out: MIC against Gram-positive bacteria, EF): > 200 µg/mL; IC50 at 72 h [12]: 217 µg/mL; effect on the membrane potential (S. aureus Newman [10]; up to 100 μM): failed to affect the membrane potential"
"CCCCCCC/C=C/C(=O)N1C(=O)/C(=C(\O)C2CCN(C(=O)OC(C)(C)C)CC2)C(=O)[C@H]1CC(C)C [Compound 10, tert-butyl4-((Z)-((R)-1-((E)-dec-2-enoyl)-5-isobutyl-2,4-dioxopyrrolidin-3-ylidene)(hydroxy)methyl) piperidine-1-carboxylate]",,,,0.39 µg/mL,,,,,,,,1.56 µg/mL,0.2 µg/mL,3.13 µg/mL,3.13 µg/mL,0.78 µg/mL,0.25 µg/mL,0.40 µg/mL,14.22 µg/mL,61.61 µg/mL,
"CCCCCCC/C=C/C(=O)N1C(=O)/C(=C(\O)c2ccc(F)cc2)C(=O)C1CC(C)C (stereo not drawn) [Compound 13, (Z)-1-((E)-dec-2-enoyl)-3-((4-fluorophenyl)(hydroxy)methylene)-5-isobutylpyrrolidine-2,4-dione]",reduced,0.39 µg/mL,< 0.1 µg/mL,,12.5 µg/mL,6.25 µg/mL,0.39 µg/mL,did not disrupt the physical integrity,67,reduced the membrane potential in a manner similar to reutericyclin,< 1 µg/mL,,,,,,,,,,"MIC [4, 16]: 0.2 µg/mL; MIC [13]: < 0.03 µg/mL"
"(Z)-1-((E)-dec-2-enoyl)-3-(1-hydroxyethylidene)-5-isobutylpyrrolidine-2,4-dione [Compound 1, reference compound]",reduced,,,0.20 µg/mL,,,,did not disrupt the physical integrity,,,,0.39 µg/mL,0.4 µg/mL,3.13 µg/mL,6.25 µg/mL,0.20 µg/mL,0.09 µg/mL,0.78 µg/mL,7.46 µg/mL,27.87 µg/mL,Cytotox IC50 ([9]; listed as reutericyclin): 7.5 µg/mL; dissipation of the membrane potential (S. aureus Newman [10]; listed as reutericyclin): completely dissipated
"CCCCCCC/C=C/C(=O)N1C(=O)/C(=C(\O)CCCC)C(=O)C1CC(C)C (stereo not drawn) [Compound 6, (Z)-1-((E)-dec-2-enoyl)-3-(1-hydroxypentylidene)-5-isobutylpyrrolidine-2,4-dione]",,0.39 µg/mL,< 0.1 µg/mL,,3.13 µg/mL,3.13 µg/mL,0.39 µg/mL,did not disrupt the physical integrity,>58,slightly lower than reutericyclin; also recorded: did not rapidly dissipate the membrane potential,< 1 µg/mL,,,,,,,,,,"MIC [4, 16]: 0.2 µg/mL; fold improvement in activity over reutericyclin ([13]; C. difficile): > 3 fold; MIC [13]: < 0.03 µg/mL; fold improvement in activity over reutericyclin ([14]; S. aureus, strain not given): > 4 fold"
